Results on seven compounds are retold here after ChEMBL document CHEMBL1123286 (J Med Chem, 1986).

Experiment [1] relates to Mus musculus. Description: In vivo opioid activity was evaluated by determining analgesia in the mouse by the tail-flick test when administered through intracerebroventricular route. In kind it is functional. The procedure, abridged: (§1)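 Swiss-Webster mice (23–25 g), tail-flick test with 55 °C water as the stimulus. Compound was given icv or sc in saline (4 μL), with latency read before and at various times after dosing. Cut-off was 10 s. %analgesia = (T−T0)/(10−T0)×100. At least 10 animals per dose; ED50 taken at time of peak activity. Naloxone pretreatment 0.5–1 mg/kg sc.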
(In hot-plate and tail-flick tests a longer latency is read as antinociception.)

In experiment [2] the test system is Mus musculus. Kind of experiment: In vivo opioid activity was evaluated by determining analgesia in the mouse by the tail-flick test, when administered through subcutaneous route. It is filed as functional. To be noted: sc. The procedure, abridged:
as §1

Experiment [3] has as its system Mus musculus. Description: In vivo opioid activity was evaluated by determining analgesia in the mouse by the tail-flick test, when administered through Subcutaneous route. It is filed as functional. Conditions: sc. The procedure, abridged:
as §1

The test system of experiment [4] is Mus musculus. Kind of experiment: In vivo opioid activity was evaluated by determining analgesia in the mouse by the tail-flick test. Relative potency with respect to morphine when administered through subcutaneous route. In kind it is functional. The procedure, abridged: (§2)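 Mouse tail-flick analgesia in Swiss-Webster mice (23–25 g) with 55 °C water, compound given icv or sc in saline (4 μL). Cut-off was 10 s; %analgesia was computed from pre- and post-dose latencies. At least 10 animals per dose, with ED50 taken at peak activity.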

The test system of experiment [5] is Mus musculus. Description: In Vivo opioid activity was evaluated by determining analgesia in the mouse by the tail-flick test when administered through intra cerebro ventricular route. In kind it is functional. The procedure, abridged:
as §1

The test system of experiment [6] is Mus musculus. Description: In vivo opioid activity was evaluated by determining analgesia in the mouse by the tail-flick test, relative potency with respect to morphine intra cerebro ventricular route. In kind it is functional. An outline of the steps: as §2
The target in experiment [7] is Opioid receptors; mu/kappa/delta. Description: In vitro opioid inhibitory activity against in guinea pig ileum. In kind it is functional, tissue-based, Cavia porcellus.
The target of experiment [8] is Opioid receptors; mu/kappa/delta (Homo sapiens, UniProt P41145+P41143+P35372). Kind of experiment: In vitro inhibitory activity against opioid activity in guinea pig ileum, relative to H-Tyr-D-MetO-Phe-Gly-NH2. It is filed as tissue-based. To be noted: Cavia porcellus, target entry is the homologue from another species.
Sequence of Opioid receptors; mu/kappa/delta (Homo sapiens, UniProt P41145+P41143+P35372) (P35372 whole entry, looked up): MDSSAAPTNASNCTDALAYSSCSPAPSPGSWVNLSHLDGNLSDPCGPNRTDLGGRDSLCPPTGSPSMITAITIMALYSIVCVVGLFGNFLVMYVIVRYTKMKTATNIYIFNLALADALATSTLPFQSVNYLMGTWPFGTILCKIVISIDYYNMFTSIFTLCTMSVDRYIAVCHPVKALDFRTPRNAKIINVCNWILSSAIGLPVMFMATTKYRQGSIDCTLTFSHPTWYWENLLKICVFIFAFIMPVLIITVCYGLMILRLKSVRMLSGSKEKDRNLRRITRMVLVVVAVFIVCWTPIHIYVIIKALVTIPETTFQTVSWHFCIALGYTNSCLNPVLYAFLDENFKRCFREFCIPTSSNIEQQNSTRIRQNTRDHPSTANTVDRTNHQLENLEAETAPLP
Sequence of Opioid receptors; mu/kappa/delta (Homo sapiens, UniProt P41145+P41143+P35372) (P41143 whole entry, looked up): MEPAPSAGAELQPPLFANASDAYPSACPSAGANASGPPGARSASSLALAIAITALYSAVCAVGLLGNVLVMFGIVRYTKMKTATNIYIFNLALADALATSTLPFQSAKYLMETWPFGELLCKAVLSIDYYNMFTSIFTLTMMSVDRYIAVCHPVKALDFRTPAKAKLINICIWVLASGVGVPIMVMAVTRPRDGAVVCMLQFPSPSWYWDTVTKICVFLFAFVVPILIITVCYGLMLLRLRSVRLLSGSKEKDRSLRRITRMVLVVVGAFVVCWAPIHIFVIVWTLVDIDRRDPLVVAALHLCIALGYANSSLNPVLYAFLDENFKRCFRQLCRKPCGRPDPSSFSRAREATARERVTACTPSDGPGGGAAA
Sequence of Opioid receptors; mu/kappa/delta (Homo sapiens, UniProt P41145+P41143+P35372) (P41145 whole entry, looked up): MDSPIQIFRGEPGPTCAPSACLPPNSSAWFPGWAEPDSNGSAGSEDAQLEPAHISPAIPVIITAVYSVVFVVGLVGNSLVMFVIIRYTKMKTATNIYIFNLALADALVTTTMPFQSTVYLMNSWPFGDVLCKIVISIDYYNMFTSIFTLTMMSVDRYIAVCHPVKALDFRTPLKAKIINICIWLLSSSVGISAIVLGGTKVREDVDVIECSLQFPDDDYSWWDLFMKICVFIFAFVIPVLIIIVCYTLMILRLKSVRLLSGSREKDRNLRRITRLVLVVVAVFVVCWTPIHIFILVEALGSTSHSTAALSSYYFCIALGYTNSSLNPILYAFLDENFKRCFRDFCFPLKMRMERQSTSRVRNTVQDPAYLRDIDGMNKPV
Experiment [9] concerns Mus musculus. Description: In vivo opioid activity was evaluated by determining analgesia in the mouse by the tail-flick test when administered through intra cerebro ventricular route. To be noted: Cardiac ventricle.
In experiment [10] the test system is Mus musculus. Kind of experiment: In vivo opioid activity was evaluated by determining analgesia in the mouse by the tail-flick test Relative potency with respect to morphine when administered through subcutaneous route. It is filed as functional. An outline of the steps:
as §2

In experiment [11] the test system is Mus musculus. Kind of experiment: In vivo opioid activity was evaluated by determining analgesia in the mouse by the tail-flick test, relative potency with respect to morphine intracerebroventricular route. In kind it is functional. The procedure, abridged:
as §2

Experiment [12] concerns Mus musculus. Kind of experiment: In vivo opioid activity was evaluated by determining analgesia in the mouse by the tail-flick test, Relative potency with respect to morphine intracerebroventricular route. It is filed as functional. The procedure, abridged:
as §2

Where a SMILES comes first, the peptide text is derived from it. [ ]: non-standard residue; d: D form.

With `C[S+]([O-])CC[C@@H](NC(=O)[C@@H](N)Cc1ccc(O)cc1)C(=O)N[C@@H](Cc1ccccc1)C(=O)NCC(N)=O` (some centres undefined), the ED50 in the experiment on Mus musculus [1] was determined as 1.97 pmol/mouse; with Mus musculus [2], 0.65 µmol/kg.
Usually IC50 stands for the concentration needed to halve the response being measured. The low end stands for greater potency, the high end for weaker potency. For `CSCC[C@@H](NC(=O)[C@@H](N)Cc1ccc(O)cc1)C(=O)N[C@@H](Cc1ccccc1)C(=O)NCC(N)=O` (H-Y[dM]FG-NH2), the results for the ED50 with Mus musculus [3] and in the experiment with Mus musculus [5] were 12.1 µmol/kg and 87.5 µmol/kg, respectively. Moreover, the Relative potency in the experiment with Mus musculus [4] was 0.9; with Mus musculus [6], 35; in [8] it was 0.1. Besides, in [7], the IC50 worked out at 97.6 nM.
For the compound `CN1CC[C@]23c4c5ccc(O)c4O[C@H]2[C@@H](O)C=C[C@H]3[C@H]1C5` [MORPHINE], in the experiment with Mus musculus [9], the ED50 is 3030 µmol/kg.
With `CC(NC(=O)CNC(=O)[C@H](Cc1ccccc1)NC(=O)[C@@H](CC[S+](C)[O-])NC(=O)[C@@H](N)Cc1ccc(O)cc1)c1ccccc1` (some centres undefined), the ED50 in the experiment with Mus musculus [1] turned out to be 83.6 pmol/mouse; with Mus musculus [2] it was 5.81 µmol/kg. Also, the Relative potency in the experiment with Mus musculus [10] came to 1.8; with Mus musculus [11] it was 36. This compound also returned an IC50 in experiment [7] of 72.1 nM.
As for `CN(CC(=O)NC12CC3CC(CC(C3)C1)C2)C(=O)[C@H](Cc1ccccc1)NC(=O)[C@@H](CC[S+](C)[O-])NC(=O)[C@@H](N)Cc1ccc(O)cc1` (some centres undefined), the figures for the ED50 with Mus musculus [1] and in the experiment with Mus musculus [3] were 60.6 pmol/mouse and 4.82 µmol/kg, respectively. Moreover, the Relative potency in the experiment with Mus musculus [10] was 2.3; in the experiment with Mus musculus [11], 50. In experiment [7], this compound came in with an IC50 of 25.5 nM.
On to `C[S+]([O-])CC[C@@H](NC(=O)[C@@H](N)Cc1ccc(O)cc1)C(=O)N[C@@H](Cc1ccccc1)C(=O)NCC(=O)NCc1ccccc1` (some centres undefined), for which the ED50 was found to be 18.1 pmol/mouse in the experiment on Mus musculus [1] and 3.51 µmol/kg in the experiment with Mus musculus [2]. In addition, the Relative potency worked out at 3.1 with Mus musculus [10] and 167 in the experiment on Mus musculus [12]. In [7], this compound returned an IC50 of 21 nM.
For the compound `C[S+]([O-])CC[C@@H](NC(=O)[C@@H](N)Cc1ccc(O)cc1)C(=O)N[C@@H](Cc1ccccc1)C(=O)NCC(=O)NC12CC3CC(CC(C3)C1)C2` (some centres undefined), the ED50 came out at 30.4 pmol/mouse in the experiment with Mus musculus [1] and 3.93 µmol/kg with Mus musculus [3]. Also, the figures for the Relative potency in the experiment with Mus musculus [10] and in the experiment on Mus musculus [11] were 2.8 and 100, respectively. This compound also registered an IC50 in experiment [7] of 22 nM.
